In the library only some 2.1% were active in any assay of this set; here they are far more common.
SUMO Mot1 rescue = inhibitors of SUMOylation pathway: yeast Mot1-301 growth rescue. AID 2716. hit rate 1% among 320,000. S. cerevisiae Mot1-301 growth rescue, ATP luminescence, 38.5C; percent above DMSO median, 100 means doubled. growth rescue, % at 18.8 µM;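 active = every valid replicate shows activation above 250% relative to neutral control wells; inactive = the rest, any valid replicate at or below 250%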;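 also: OY570 slx delta 5 strain wells were the positive control but not used for scaling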
UCH37 inh = blocks the human deubiquitinase UCH37. Q9Y5K5. purified proteasome/UCH37, Ub-AMC cleavage fluorescence. inhibition, % (no concentration beside the values). hit rate 0.33% among 330,000;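 active = mean inhibition over replicate wells above about 20%, limit read from the data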;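 also: 0% = compound-free wells with enzyme and 100% = wells lacking proteasome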
Target sequence (Q9Y5K5 whole entry, looked up): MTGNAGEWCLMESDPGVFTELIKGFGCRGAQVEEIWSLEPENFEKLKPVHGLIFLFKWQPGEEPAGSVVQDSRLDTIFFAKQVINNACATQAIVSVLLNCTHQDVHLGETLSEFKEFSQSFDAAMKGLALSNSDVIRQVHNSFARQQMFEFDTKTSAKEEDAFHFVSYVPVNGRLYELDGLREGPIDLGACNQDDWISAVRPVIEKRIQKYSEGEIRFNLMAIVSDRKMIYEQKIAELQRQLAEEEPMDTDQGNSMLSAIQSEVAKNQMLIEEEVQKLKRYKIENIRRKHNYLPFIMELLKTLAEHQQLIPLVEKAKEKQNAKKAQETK
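Reagent: Ub-AMC substrate; assay system: Proteasome-associated human UCH37 deubiquitinase; controls: no-proteasome and no-compound wells; read-out: % inhibition of Ub-AMC cleavage fluorescence; timing: 30 min preincubation with enzyme, 25 min cleavage at room temperature; signal: AMC fluorescence from Ub-AMC cleavage, excitation 355 nm, emission 460 nm; buffer or medium: Tris-HCl pH 7.4 plus ovalbumin, ATP-MgCl2, DTT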
RTF Ca sens inh = cardiac RTF calcium desensitization; P19429+P45379; IANBD-labeled cardiac RTF, Ca2+ fluorescence; inhibition, % at 7.15 µM; hit rate 0.12% among 340,000; AID 493244;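 active = inhibition above the mean inhibition of all tested compounds plus 3 SD, cut at about 17% in these data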;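 also: assay run at fixed EC70 calcium of 1.6 mM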
ARNT-TACC3 inh = disruptors of human ARNT/TACC3 interaction | AID 623870 | inhibition, % at 9.99 µM | Q9Y6A5 | AlphaScreen His-ARNT PAS-B/GST-TACC3 binding, luminescence; TACC3 fragment carries E629A point mutation | hit rate 0.66% among 390,000;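 active = mean inhibition of replicates at least 50% and at least half of replicates each reaching 50%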;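 also: 0% = complete ARNT plus TACC3 wells and 100% = ARNT alone without TACC3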
Efflux pump inh = blocks antifungal efflux pumps in multiplex yeast assay | hit rate 0.44% among 330,000 | AID 485275 | S. cerevisiae Candida pump triplex, Nile Red efflux | inhibition, % at 10 µM;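 active = plate passing quality check with inhibition over a set limit, or well fluorescence over plate mean plus 4 SD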;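 also: Nile Red retained in pooled yeast measured as flow cytometry median fluorescence; 0% = buffer negative control and 100% = Enniatin B positive control; higher means more Nile Red kept so more efflux inhibition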
cardiac RTF act = increases calcium sensitivity of human cardiac regulated thin filaments; P19429+P45379; IANBD-labeled TnC RTF fluorescence at EC20 calcium; 0% EC20 calcium, 100% full calcium; activation, % at 7.2 µM; hit rate 0.24% among 340,000; AID 493008;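 active = activation above the mean over all tested compounds plus 3 SD, cut at about 30% in these data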;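 also: rise in fluorescence read as greater calcium sensitivity of cardiac thin filaments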
* hit, by the source's call; i = inactive; / = no result shown.

SMILES | SUMO Mot1 rescue | UCH37 inh | RTF Ca sens inh | ARNT-TACC3 inh | Efflux pump inh | cardiac RTF act
Cc1cc([N+](=O)[O-])cc2c1NC(=O)C2(O)N1CCCC(C)C1 (stereo not drawn) | -16 | 9 | -10 | -11 | 0 | -7
CCOC(=O)c1c(C)[nH]c(C(=O)N/N=C/c2cc([N+](=O)[O-])ccc2O)c1C | -9 | / | 6 | 72* | 0 | -3
CC1(c2nnc(Cc3ccccc3)o2)CC(c2ccncc2)=NO1 (stereo not drawn) | 12 | 21* | 9 | -2 | / | 3
NC(=O)c1c(NC(=O)C2COc3ccccc3O2)sc2c1CCN(Cc1ccccc1)C2 (stereo not drawn) | 6 | -46 | -77 | -6 | 0 | 38*
CC(=NNC(=O)c1ccc(NC(=O)c2ccc(F)cc2)cc1)c1ccccc1 | / | 4 | / | / | / | /
COc1cc(C(C)=NNC(=O)C(O)(c2ccccc2)c2ccccc2)ccc1O | / | 1 | / | / | / | /
COc1ccc(CCn2c(=N)c(C(=O)NCc3ccco3)cc3c(=O)n4ccccc4nc32)cc1OC | / | 8 | 0 | 27* | / | -1
N#CC1=C(S)N(c2ccccc2)C(c2ccc(-c3cc(Cl)ccc3Cl)o2)NC1=O (stereo not drawn) | -10 | 3 | 6 | 14 | 0.5* | 1
Cc1cc[n+](-c2[nH]c(=O)sc2/C=N/NC([S-])=Nc2ccccc2)cc1C | 10 | / | -66 | / | 0 | 51*
COc1ccc(C=NN2CCN(C)CC2)c(OC)c1OC | / | 1 | / | / | / | /
CC(=O)c1ccc(C(=O)Nc2sc3c(c2C(N)=O)CCN(Cc2ccccc2)C3)cc1 | -5 | 0 | -160 | -5 | 0 | 102*
O=[N+]([O-])c1ccc(O)c(C=NNc2ccccc2Cl)c1 | / | 5 | / | / | / | /
Brc1ccc(-c2nn3c(-c4ccccn4)nnc3s2)o1 | 124 | -3 | -8 | 68* | 0 | 1
COc1cccc(C=Nn2c(C)nnc2C)c1OC | / | -7 | / | / | / | /
COCc1c(C(=O)NN=C(C)c2cccs2)nnn1-c1nonc1N | / | -49 | / | / | / | /
O=C(O)CC1S/C(=N/N=C/c2ccc(-c3ccc(Cl)cc3[N+](=O)[O-])o2)NC1=O (stereo not drawn) | -8 | / | 0 | 5 | 0 | -1
O=C(NN=Cc1ccc([N+](=O)[O-])o1)c1cc(-c2cccc(Br)c2)nc2ccccc12 | / | 4 | / | / | / | /
CCN=C1S/C(=C\c2ccc(Sc3ccc(Cl)cc3)o2)C(=O)N1CC | / | -2 | 4 | 5 | 0 | 8
CCc1ccc[n+](-c2[nH]c(=O)sc2C=NNC([S-])=Nc2ccccc2)c1 | / | 22* | / | / | / | /
CC1CCCN(S(=O)(=O)c2ccc(C(=O)Nc3nnc(C4=COCCO4)o3)cc2)C1 (stereo not drawn) | -14 | / | -17 | 40 | 0 | 2
Cc1ccc(C2OC(=O)C=C2c2ccccc2)cc1 (stereo not drawn) | -10 | 24* | 10 | -9 | 0 | 7
Cc1nc(N)sc1-c1csc(Nc2cccc(C(=O)O)c2)n1 | -8 | 5 | -3 | 52* | 0 | 0
CCN(CC)c1ccc2cc(C(N)=O)c(=NNC(=O)c3ccncc3)oc2c1 | / | 22* | / | / | / | /
Nc1nnn(CC(=O)NN=Cc2ccc(Cl)cc2Cl)n1 | / | 2 | / | / | / | /
CCn1c(CNc2cccc(C(F)(F)F)c2)n[nH]c1=S | 0 | 32* | -8 | -1 | 0 | 7
SMILES | SUMO Mot1 rescue | UCH37 inh | RTF Ca sens inh | ARNT-TACC3 inh | Efflux pump inh | cardiac RTF act
CCOc1ccc(C2C(C#N)=C(N)SC(N)=C2C#N)cc1OCC | 181 | 6 | -50 | 5 | 0 | 42*
O=C(O)CN1C(=O)/C(=C\c2cc(Br)ccc2OCc2ccc(Cl)cc2)SC1=S | 11 | 23* | -8 | -1 | 0 | -6
Cc1cc(NC(=O)CSc2nnc(CNC(=O)c3ccc(C(C)(C)C)cc3)o2)no1 | -8 | 3 | -2 | 47* | 0 | -3
O=C1c2cccc3c(O)ccc(c23)C(=O)N1c1ccc(Cl)cc1 | -15 | / | i | 9 | 0 | 532*
Cc1nc(N2CCc3ccccc3C2)[nH]c(=O)c1Cc1ccccc1 | -9 | / | -5 | 0 | 0 | 0
Cc1cccc(C(=O)ON=Cc2c(Cl)n(C)c3ccccc23)c1 | / | 4 | / | / | / | /
O=C(NCC1CCCO1)C(=O)N/N=C/c1cc(Cl)ccc1O (stereo not drawn) | -6 | / | 4 | 46* | 0 | -3
O=c1c2cc(N3CCOCC3)ccc2[nH]c(=S)n1CCCN1CCCC1 | i | -67 | -4 | 1 | 0 | -2
COc1ccc(NC(=O)C2Cc3cccc(OC)c3OC2=NO)cc1 (stereo not drawn) | / | 1 | / | / | / | /
Cc1ccc(CNC(=O)CSc2ccc(-c3ccccn3)nn2)cc1 | 19 | 3 | -3 | 38 | 0 | -3
Cc1cc(O)c(CN(C)C)c2c1C(=O)/C(=C/c1ccco1)O2 | 12 | -9 | -35 | -12 | 0 | 36*
COc1cc(/C=C/c2[nH]c(=O)[nH]c(=O)c2[N+](=O)[O-])cc([N+](=O)[O-])c1O | -9 | 21* | -9 | 12 | 0 | -6
N#CC(C#N)=C1C=CC=CN1/C(=C\c1ccco1)C(=O)c1ccccc1 | 17 | -12 | -10 | -1 | 1 | 6
O=C(NCCCN1CCOCC1)C1Cc2c(ccc3ccccc23)O1 (stereo not drawn) | 19 | 2 | 6 | 32 | 0 | 6
CCc1ccc[n+](-c2[nH]c(=O)sc2C=N/N=C(\[O-])c2ccncc2)c1 | / | 20 | / | / | / | /
CC(C)=C(C#N)c1nc2ccccc2s1 | 18 | 6 | -11 | 2 | 0 | 1
CC(=NN=C(N)N)c1ccc(Cl)cc1 | / | 6 | / | / | / | /
Nc1nnc(CC(=O)N/N=C\c2cc([N+](=O)[O-])ccc2O)s1 | / | / | -9 | 65* | 0 | -2
Cc1nc(-n2[nH]c3c(c2=O)CCCC3)[nH]c(=O)c1Cc1ccccc1 | 63 | 0 | -28 | 59* | 0 | 33*
COc1cccc2[nH]c3ccccc3c(=O)c12 | -28 | i | -4 | 1 | 0 | 0
Cc1ccc([C@H]2C(C(=O)O)=CC[C@@H](c3ccc(Cl)cc3)N2S(=O)(=O)c2ccccc2C)cc1 | 341* | 2 | -2 | -1 | 0 | -9
CC(C)NC(=O)Nc1cccc2c1O[C@H](CN(C)Cc1ccc(Oc3ccccc3)cc1)[C@H](C)CN([C@@H](C)CO)C2=O | / | / | / | 2 | / | /
CCN1CCN(C2=C(NS(=O)(=O)c3ccc(NC(C)=O)cc3)C(=O)c3ccccc3C2=O)CC1 | -9 | 12 | -3 | 12 | 0 | 6
CC(C)C[C@H](N)C(=O)N1CCC(C(=O)N[C@H](C(=O)NC(C)c2ccccc2)C(C)C)CC1 (stereo partly drawn) | 788* | 0 | 7 | -9 | 1 | 7
